Test results published in ChEMBL document CHEMBL1158527, “Identification of novel allosteric nonpeptidergic inhibitors of the human cytomegalovirus-encoded chemokine receptor US28” (Bioorg Med Chem, 2010).

Columns and labels:
[1] = Displacement of [125I]CCL5 from HCMV US28 receptor; parameters: species or system Human betaherpesvirus 5
Procedure, shortened: (§1)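 Allosteric inhibition of chemokine binding to US28 was measured by ¹²⁵I-CCL5 radioligand binding. IC50 values (mean and interval) came from competition curves. Single-point data give percent inhibition of CCL5 binding at 10 µM compound. All runs were in triplicate and repeated at least three times.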

[2] = Activity at HCMV US28 receptor assessed as receptor-mediated inositol phosphate response; parameters: species or system Human betaherpesvirus 5
Procedure, shortened: (§2)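 Compounds were tested against ligand-independent (constitutive) US28-driven inositol phosphate production, measured as InsP accumulation. EC50 values (mean and interval) came from dose–response curves. Single-point data give percent inhibition of constitutive signaling at 10 µM compound. All runs were in triplicate and repeated at least three times.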

[3] = system: Human betaherpesvirus 5; experiment: Activity at HCMV US28 receptor assessed as receptor-mediated inositol phosphate response at 10 uM; procedure, shortened: as §2
[4] = system: Human betaherpesvirus 5; experiment: Displacement of [125I]CCL5 from HCMV US28 receptor at 10 uM; procedure, shortened: as §1

SMILES	IC50 [1] [µM]	EC50 [2] [µM]	Activity [3] [%]	Activity [4] [%]
CSc1ccc2c(c1)C(N1CCN(C)CC1)Cc1ccccc1S2 (stereo unspecified) [METITEPINE]	0.41	7.6		
OC1(c2ccc(Cl)cc2)CCN(CCCC(c2ccc(F)cc2)c2ccc(F)cc2)CC1	3	5.2		
CCCCN1CCN(C2=Nc3cc(Cl)ccc3Nc3ccccc32)CC1	4.7		19	
CC(Cc1cccc(C(F)(F)F)c1)NCCc1c2ccccc2nc2ccccc12 (stereo unspecified)	5.5		34	
C=C[C@H]1CN2CC[C@@H]1C[C@H]2C(OC(=O)c1ccc(C)cc1)c1ccnc2ccccc12 (stereo partly specified)	0.3			
CCN1CCC[C@H]1CNC(=O)c1c(OC)ccc(I)c1O [IOLOPRIDE]	0.3			
CN1CCN(C2=Nc3ccccc3Sc3ccc(Cl)cc32)CC1			0	28
CCN1CCN(C2=Nc3cc(Cl)ccc3Nc3ccccc32)CC1	3.8		16	
OC1(c2ccc(Cl)cc2)CCCN(CCCN2Cc3ccccc3CCc3ccccc32)C1 (stereo unspecified)	0.9	3.9		
CN1CCN(C2=Nc3cc(Cl)ccc3Sc3ccccc32)CC1			0	47
CC(=O)Nc1ccc(CC2Cc3ccccc3C2N)cc1 (stereo unspecified)	> 100	> 100		
CN1CCN(C2c3ccccc3CC2Cc2ccc(Cl)cc2Cl)CC1 (stereo unspecified)	8.1	12.1		
OC1(c2ccc(Cl)cc2)CCN(CCCN2Cc3ccccc3CCc3ccccc32)CC1	0.7	4.7		
CC(Cc1ccccc1)NCC=C1c2ccccc2CCc2ccccc21 (stereo unspecified)	4.2		39	
OC1(c2ccc(Cl)cc2)CCN(CCCN(Cc2ccccc2)c2ccc(Cl)cc2)CC1	1.8	5		
CN1CCN(CCCN2Cc3ccccc3CCc3ccccc32)CC1	4.9		3	
CC(C)N1C2CCC1CC(OC1c3ccccc3C=Cc3ccccc31)C2 (stereo unspecified)			3	13

SMILES	IC50 [1] [µM]	EC50 [2] [µM]	Activity [3] [%]	Activity [4] [%]
NC1c2ccccc2CCC1Cc1ccc(Cl)cc1Cl (stereo unspecified)	8.5	12.6		
CC(Cc1ccccc1)NCCC1c2ccccc2CCc2ccccc21 (stereo unspecified)	3.7	5.2		
CN1CCN(/C(=C/c2cccc(Cl)c2)c2ccccc2)CC1			20	13
CN1CCN(C2Cc3ccccc3Sc3ccc(Cl)cc32)CC1 (stereo unspecified) [CLOROTEPINE]	4.9	12.1		
CCN1CCN(C2=Nc3cc(Cl)ccc3Oc3ccccc32)CC1			0	38
NC1c2ccccc2CC1Cc1ccccc1 (stereo unspecified)	80.6	> 100		
NC1c2ccccc2CC1Cc1ccc(Cl)cc1Cl (stereo unspecified)	9.5	11.1		
O=C(CCN1CCN(CCO)CC1)N1Cc2ccccc2CCc2ccccc21	> 100		0	
Cc1ccc(CC2Cc3ccccc3C2N)c(C)c1 (stereo unspecified)	17.7	13.7		
CCN1C2CCC1CC(OC1c3ccccc3CCc3ccccc31)C2 (stereo unspecified)			0	7
c1ccc(CCN2C3CCC2CC(OC2c4ccccc4CCc4ccccc42)C3)cc1 (stereo unspecified)	11.9	4.3		
Clc1ccc(CC2Cc3ccccc3C2N2CCCCC2)c(Cl)c1 (stereo unspecified)	13.4	2.6		
CCCN1C2CCC1CC(OC1c3ccccc3C=Cc3ccccc31)C2 (stereo unspecified)			0	18
NC(CCc1ccccc1)c1ccc(Cl)c(Cl)c1 (stereo unspecified)			34	5
NCC1(c2ccc(Cl)cc2)CCN(CCCN2Cc3ccccc3CCc3ccccc32)CC1	1.6	7.6		
COc1ccccc1CC1Cc2ccccc2C1N (stereo unspecified)	37.3	42.7		
COc1ccc(CC2Cc3ccccc3C2N)cc1C (stereo unspecified)	59.7	16.4		
